According to ChEMBL document CHEMBL3272041, “Quantitative correlations between albumin binding constants and chromatographic Rm values of phenothiazine derivatives” (J Med Chem, 1977):

How the values were obtained:
[1] = Dissociation constant, pKa of the compound by UV-visible spectrophotometer analysis; format: physicochemical
[2] = Oleyl alcohol-water partition coefficient, Rm of the compound measured at 0% methanol by reverse-phase thin layer chromatography; format: physicochemical
Method in brief: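 Reversed-phase TLC on Kieselguhr G impregnated with oleyl alcohol. Mobile phases were methanol–water with ammonia and KCl, pH* 10.5, ionic strength 0.1 M, methanol 30–55% (w/w). Each compound had 10–12 Rm determinations at each methanol concentration.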

Albumin [3] = molecular target: T1, Albumin (Bos taurus, UniProt P02769); assay: Binding affinity to bovine serum albumin by circular dichroic probe technique; format: ADME; conditions: cattle, isolated protein
T1 sequence (P02769 whole entry): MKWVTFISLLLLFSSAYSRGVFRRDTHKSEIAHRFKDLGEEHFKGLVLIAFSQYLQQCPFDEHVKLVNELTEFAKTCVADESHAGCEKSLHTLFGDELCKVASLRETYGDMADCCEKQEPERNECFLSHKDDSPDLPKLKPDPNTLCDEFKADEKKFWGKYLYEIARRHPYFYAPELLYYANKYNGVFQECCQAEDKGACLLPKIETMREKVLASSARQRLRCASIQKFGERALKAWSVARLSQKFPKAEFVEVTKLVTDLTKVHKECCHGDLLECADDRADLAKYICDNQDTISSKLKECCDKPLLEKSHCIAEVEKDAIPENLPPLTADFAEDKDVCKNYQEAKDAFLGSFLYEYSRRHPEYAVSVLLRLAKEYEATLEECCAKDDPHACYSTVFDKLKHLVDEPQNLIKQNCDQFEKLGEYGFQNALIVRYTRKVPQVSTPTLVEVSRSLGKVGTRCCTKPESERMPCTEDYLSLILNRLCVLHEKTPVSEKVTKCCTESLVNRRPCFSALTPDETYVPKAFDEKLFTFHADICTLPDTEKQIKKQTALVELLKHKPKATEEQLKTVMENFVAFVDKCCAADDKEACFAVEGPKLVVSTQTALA

[4] = Octanol-water partition coefficient, log P of the compound; format: physicochemical
Albumin [5] = molecular target: T1, Albumin; assay: Binding affinity to bovine serum albumin; format: ADME; conditions: cattle, isolated protein
Albumin [6] = molecular target: T1, Albumin; assay: Binding affinity to bovine serum albumin assessed as intrinsic binding constant; format: ADME; conditions: cattle, isolated protein
Albumin [7] = molecular target: T1, Albumin; assay: Binding affinity to bovine serum albumin high affinity site by circular dichroic probe technique; format: ADME; conditions: cattle, isolated protein
Method in brief: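 Displacement of sulfaethidole from its primary BSA site, followed by circular dichroism. Solutions were in 0.054 M sodium phosphate, pH 7.44 (25 °C), isotonic with NaCl. Reagent concentrations were 1.45 × 10−5 and 2.11 × 10−5 M. Spectra were scanned from 420 to 265 nm in 10-mm cells, with ellipticity read at 280–286 nm, corrected for drug effect on BSA. Apparent K came from the Klotz equation (n = 1) and was extrapolated to zero drug concentration.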

Compound | pKa [1] | Rm [2] | logKa (Albumin [3]) | logP [4] | log K (Albumin [5]) | log K (Albumin [6]) | Activity (Albumin [7]) [×10⁵ L/mol]
CN(C)CCCN1c2ccccc2Sc2ccc(C#N)cc21 | 9.29 | 2.94 | 4.46 |  |  |  | 
CCCC(=O)c1ccc2c(c1)N(CCCN1CCN(C)CC1)c1ccccc1S2 [BUTAPERAZINE] | 8.1 | 3.37 | 4.78 |  |  |  | 
CN(C)CCCN1c2ccccc2Sc2ccc(Cl)cc21 [CHLORPROMAZINE] |  | 4.12 | 4.98 |  |  |  | 
CC(CN1CCN(CCOCCO)CC1)CN1c2ccccc2Sc2ccccc21 (stereo not given) [DIXYRAZINE] | 8 | 2.49 | 4.21 |  |  |  | 
OCCN1CCN(CCCN2c3ccccc3Sc3ccc(C(F)(F)F)cc32)CC1 [FLUPHENAZINE] |  | 3.03 |  | 4.47 |  |  | 
CN1CCCCC1CCN1c2ccccc2Sc2ccc([S+](C)[O-])cc21 (stereo not given) [MESORIDAZINE] |  | 2.32 |  |  |  |  | 
COc1ccc2c(c1)N(CCCN(C)C)c1ccccc1S2 [METHOXYPROMAZINE] | 9.41 | 3.19 | 4.66 | 4.63 | 4.11 |  | 
CN1CCN(CCCN2c3ccccc3Sc3ccccc32)CC1 [PERAZINE] | 8.1 | 2.67 | 4.36 | 3.8 | 4.32 | 3.33 | 
N#Cc1ccc2c(c1)N(CCCN1CCC(O)CC1)c1ccccc1S2 [PERICIAZINE] | 8.5 | 2.17 | 4.12 |  |  |  | 
OCCN1CCN(CCCN2c3ccccc3Sc3ccc(Cl)cc32)CC1 [PERPHENAZINE] | 7.9 | 2.74 | 4.2 | 3.92 |  |  | 
CN1CCN(CCCN2c3ccccc3Sc3ccc(Cl)cc32)CC1 [PROCHLORPERAZINE] |  | 3.38 | 4.59 |  |  | 3.7 | 
CN(C)CCCN1c2ccccc2Sc2ccccc21 [PROMAZINE] | 9.42 | 3.43 | 4.54 | 4.68 | 3.95 | 3.45 | 
CCc1nnc(NS(=O)(=O)c2ccc(N)cc2)s1 [SULFAETHIDOLE] |  |  |  |  |  |  | 2.1
CSc1ccc2c(c1)N(CCC1CCCCN1C)c1ccccc1S2 (stereo not given) [THIORIDAZINE] |  | 4.51 | 5.15 |  |  |  | 
CN1CCN(CCCN2c3ccccc3Sc3ccc(C(F)(F)F)cc32)CC1 [TRIFLUOPERAZINE] |  | 3.55 | 4.67 |  |  |  | 
CN(C)CCCN1c2ccccc2Sc2ccc(C(F)(F)F)cc21 [TRIFLUPROMAZINE] |  | 4.24 | 5.17 |  | 4.58 | 3.99 | 
